# Compound activity as filed in PubChem.
# Rows were chosen to be rich in hits. Some 4% of all compounds tested hit in one or more screens of this group.
# ABHD5-PLIN5 inh: ABHD5-PLIN5 interaction inhibitors, primary screen, cell lysate, split luciferase complementation, luminescence | Perilipin-5 (Homo sapiens) + 1-acylglycerol-3-phosphate O-acyltransferase ABHD5 (Homo … | Split G. princeps luciferase complementation, 4 h | inhibition, % at 4 µM | 360,000 tested, 0.78% active | AID 602281, 2012;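 active = inhibition above the mean inhibition across every tested compound plus 3 SD, cut at about 22% in these data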
# CHOP UPR activ: activators of apoptotic CHOP UPR arm, primary screen, cell-based, CHO-CHOP luciferase reporter, luminescence, uHTS; UPR activation; percent of tunicamycin response over DMSO baseline; activation, % at 10 µM; 330,000 tested, 0.34% active;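 active = at 10 µM dose, activation of 40% or more, normalized to positive control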
#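 Evaluation: % reporter activation, DMSO baseline versus tunicamycin full activation; System: CHO-CHOP luciferase reporter cell line; Input: 500 cells/well; Incubation: 6 h compound treatment, 37 °C; Measured by: Steady-Glo luciferase luminescence; Dosing: one dose, 10 µM in 0.5% DMSO; Buffer or medium: F12 medium, 10% FBS; Benchmarks: positive tunicamycin 10 µg/mL, negative DMSO alone.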
# Mdm2-MdmX inh: inhibitors of human Mdm2-MdmX association, primary screen, cell-based, luminescence, split luciferase, SaOS-2, uHTS | SaOS-2 split-luciferase Mdm2/MdmX complementation | inhibition, % at 8 µM | 330,000 tested, 3% active | AID 485346, 2010;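 active = inhibition of at least 50% at 8 µM in the primary screen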
# UPR XBP1 act: activators of adaptive XBP1 UPR arm, primary screen, cell-based, CHO-XBP1 luciferase reporter, luminescence, uHTS; IRE1-XBP1 UPR activation; percent of tunicamycin response, DMSO as zero; activation, % at 20 µM; 330,000 tested, 0.33% active;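 active = versus positive control, 20 µM dose yields 30% or more activation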
#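 incubation = overnight seeding at 37 °C, 6 h compound treatment at 37 °C | assay system = CHO-XBP1 cells stably carrying IRE1-XBP1-driven luciferase reporter | input = 1000 cells per well | detection = luciferase luminescence | dosing = single point, 20 µM final compound, 1% DMSO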
# Exocytosis inh: LAMP-1 surface exposure blockers, TALL-104 cells – cell-based, flow cytometry, MLPCN library, primary screen; 360,000 tested, 0.66% active; inhibition, % at 10 µM; AID 651702, 2012; TALL-104 LAMP-1 surface exposure; cells stimulated with thapsigargin and PMA;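 active = inhibition above about 55%, limit read from the data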
# Mdm2 MdmX conf: Mdm2-MdmX complex disruptors, retested hits, confirmation, luminescence, single concentration | inhibition, % at 8 µM | 10,000 tested, 55% active | Mdm2-MdmX binding, luminescent assay | shares compounds with Mdm2-MdmX inh; in the data active = inhibition above about 40%
# Full FLuc ctr: full-length luciferase signal inhibition, confirmation, counter-screen for Mdm2/MdmX interaction inhibitor project, cell-based, single concentration, SaOS-2. 6,200 tested, 77% active. shares compounds with Mdm2-MdmX inh. inhibition, % at 8 µM. SaOS-2 full-length luciferase counterscreen, luminescence;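 active = mean inhibition at 8 µM reaching about 37%, which flags the compound as non-specific, limit read from the data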;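 note: p53-null SaOS-2 cells with luciferase driven by a doxycycline-inducible promoter; compound on cells about two nights before reading with doxycycline added after day one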
# ABHD5-PLIN5 conf: ABHD5-PLIN5 interaction inhibitors, confirmation, biochemical, luminescence; shares compounds with ABHD5-PLIN5 inh; inhibition, % at 4 µM; 2,200 tested, 67% active; AID 651612, 2012; in the data active = inhibition above about 23%
# HNF4 split-luc: HNF4 dimerization inhibitors, counter-screen for ABHD5-PLIN5 interaction inhibitor project, biochemical, split-luciferase complementation, luminescence; shares compounds with ABHD5-PLIN5 inh; inhibition, % at 4 µM; 2,200 tested, 77% active; AID 651674, 2012;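 active = mean inhibition across replicate wells exceeding the computed hit threshold, cut at about 13% in these data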;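 note: light from luciferase halves that rejoin when HNF4 fusion proteins dimerize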
# Target sequence (P41235 whole entry, looked up, the tested form may be a part): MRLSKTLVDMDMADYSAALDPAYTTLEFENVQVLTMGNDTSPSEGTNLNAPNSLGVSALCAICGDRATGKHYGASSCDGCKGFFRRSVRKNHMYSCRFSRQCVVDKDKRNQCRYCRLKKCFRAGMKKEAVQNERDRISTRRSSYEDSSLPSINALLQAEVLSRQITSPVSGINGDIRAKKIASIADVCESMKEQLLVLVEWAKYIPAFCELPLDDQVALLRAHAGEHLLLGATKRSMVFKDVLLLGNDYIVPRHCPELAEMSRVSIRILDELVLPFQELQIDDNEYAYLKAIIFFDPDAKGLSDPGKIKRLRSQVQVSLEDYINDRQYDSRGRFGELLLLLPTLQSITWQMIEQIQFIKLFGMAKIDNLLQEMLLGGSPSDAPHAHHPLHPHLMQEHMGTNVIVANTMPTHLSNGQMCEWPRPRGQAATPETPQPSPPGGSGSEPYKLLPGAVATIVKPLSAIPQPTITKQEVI
# A number is an active result; - = inactive; . = not tested or not shown.
SMILES,ABHD5-PLIN5 inh,CHOP UPR activ,Mdm2-MdmX inh,UPR XBP1 act,Exocytosis inh,Mdm2 MdmX conf,Full FLuc ctr,ABHD5-PLIN5 conf,HNF4 split-luc
C[C@]12CCC(=O)C=C1CC[C@@H]1[C@@H]2CC[C@@]2(C)[C@H]1CC[C@]2(O)C(=O)CO,-,-,-,-,-,.,.,.,.
Cn1c(NC(=O)c2ccc(C(C)(C)C)cc2)cc(=O)n(C)c1=O,-,-,-,-,-,.,.,.,.
NC(=O)Cn1c(=O)n(Cc2ccco2)c(=O)c2c3c(sc21)CCCCC3,61.6,-,-,-,-,.,.,26.1,40.5
CC(=O)Nc1cccc(C(=O)/C=C/c2ccc(C)cc2)c1,49,-,57,-,-,52,54,87,82
OC[C@@H]1CN(Cc2ccc(-c3ccccc3)cc2)C[C@H](n2cnc3c(N4CCCC4)ncnc32)O1,-,.,.,.,-,.,.,.,.
COc1ccc(-c2nc3nc(SC)nn3cc2C)cc1F,-,-,-,-,-,.,.,.,.
Cc1ccc(S(=O)(=O)c2ncccc2[N+](=O)[O-])cc1,43,-,90,-,-,77,52,55,70
CN(C)c1ccc(N=Nc2ccccc2C(=O)OCC(=O)Nc2ccccc2C(F)(F)F)cc1,-,.,.,.,-,.,.,.,.
CCN(CC)CCNC(=O)c1ccc(NC(=O)c2ccc(Cl)c(S(=O)(=O)N3CCCCCC3)c2)cc1,-,-,94.1,-,-,-,.,.,.
COc1ccc(NC(=O)c2cc([N+](=O)[O-])ccc2N2CCCC2)cc1,-,-,-,-,-,.,.,.,.
O=C1C=CC(=O)N1Cc1ccncc1,-,.,.,.,-,.,.,.,.
CN(C)CCCN(C(=O)c1ccc(C(=O)c2ccccc2)cc1)c1nc2c(F)cccc2s1,-,-,-,-,-,.,.,.,.
CCCCCc1cc(=O)oc2c(C(CCN3CCCCC3)c3ccc(OC)cc3)c(OC)cc(OC)c12 (configuration not stated),26,-,96,-,-,-,44,-,-
NNc1nc(-c2ccccc2)cc(-c2ccccc2O)n1,-,-,-,-,-,.,.,.,.
CCC(C)(C(=O)NC1CCCCC1)N(C(=O)C1CCC(=O)N1)c1ccccc1 (configuration not stated),-,-,-,-,-,.,.,.,.
Cc1cccn2c(=O)c3cc(C(=O)NC4CCCCC4)n(C)c3nc12,-,-,-,-,-,.,.,.,.
O=C(N/N=C/c1cccc(C(F)(F)F)c1)C1CCN(c2ncc(C(F)(F)F)cc2Cl)CC1,-,-,64,-,-,-,.,.,.
COc1cccc(F)c1C(C[N+](=O)[O-])c1c(N)n(C)c(=O)n(C)c1=O (configuration not stated),31,-,95,-,-,45,36,30,68
COc1ccc(C(=O)NCC(=O)N/N=C/c2c(C)[nH]c3ccccc23)cc1,-,-,-,-,-,.,.,.,.
Cc1cc(C)c2nc(NNC(=O)c3ccc(S(=O)(=O)N4CCCC(C)C4)cc3)sc2c1 (configuration not stated),23,-,83,-,-,86,45,59,.
Cc1ccc(Nc2cc(C)nc(NCc3ccccc3)n2)cc1,23,-,57,-,-,-,.,-,15
Oc1ccc(Cl)cc1Cc1cc(Cl)ccc1O,-,-,87,-,-,60,48,.,.
COC(=O)c1c(-c2cccc3ccccc23)csc1NC(=O)Cc1ccc(OC)c(OC)c1,-,-,62,-,-,51,48,.,.
CCOc1cc(/C=C2\COc3ccccc3C2=O)cc(Br)c1OCC(=O)N(C)C,77,-,97,-,-,74,59,86,94
COC(=O)c1ccc(C(c2c(N)n(CC(C)C)c(=O)[nH]c2=O)N2CCN(c3ccccc3)CC2)cc1 (configuration not stated),-,-,-,-,-,.,.,.,.
SMILES,ABHD5-PLIN5 inh,CHOP UPR activ,Mdm2-MdmX inh,UPR XBP1 act,Exocytosis inh,Mdm2 MdmX conf,Full FLuc ctr,ABHD5-PLIN5 conf,HNF4 split-luc
CCOC(=O)N1CCN(C(=O)C2CCN(C(=O)c3ccccc3C)CC2)CC1,26,.,.,.,-,.,.,38,91
CCC(=O)N(Cc1cc(=O)[nH]c2ccccc12)c1ccccc1,-,-,-,-,-,.,.,.,.
CS(=O)(=O)c1ccc2nc(NC(=O)Nc3ccc(Cl)c(Cl)c3)sc2c1,-,-,54,-,-,-,.,.,.
CCCCC(=O)Nc1ccc(C(N)=O)cc1,-,-,-,-,-,.,.,.,.
CCN(CC)c1ccc(/C=N/N=C(c2ccccc2)c2ccccc2)c(O)c1,-,-,-,-,-,.,.,.,.
CCOc1cc(/C=N/Nc2nc3ccccc3[nH]2)cc(Br)c1OCC(=O)N(C)C,-,-,-,-,-,.,.,.,.
CNC[C@H](Cc1ccccc1)NC[C@@H](Cc1cccc2ccccc12)NCCc1ccc(C)cc1,39,-,100,-,-,86,51,-,14
O=[N+]([O-])c1ccc(S(=O)(=O)c2cccc(C(F)(F)F)c2)nc1,52,-,95,-,60,100,-,88,113
CCCCCCCCCCCCCCCC[n+]1cccc2ccccc21,35,-,96,-,-,100,-,-,-
CC(NC(=O)/C=C/c1ccco1)c1nc2ccccc2n1Cc1ccccc1F (configuration not stated),35,-,-,-,-,.,.,-,-
